Experimental data: ChEMBL document CHEMBL1123665, “Substituted (aryloxy)alkanoic acids as antagonists of slow-reacting substance of anaphylaxis” (J Med Chem, 1987)
Active and inactive are the calls of the source. The calls are words filed in the database; no cut-off is given here.

Legend:
Cavia porcellus [1] = test: In vivo inhibition of leukotriene-induced bronchoconstriction in guinea pigs following 10 mg/kg i.v. administration.; assay type: functional; details: route intravenous
Outline: (§1)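 Male Hartley guinea pigs (400–600 g) were anesthetized with urethane 2 g/kg i.p. and given propranolol 0.1 mg/kg i.v. 5 min before challenge. After succinylcholine 1.2 mg/kg i.v., animals were ventilated at 40 breaths/min with 4.0 cm3 stroke volume. Drug (10 mg/kg) or vehicle went via jugular cannula 30 s before LTE 25 μg/kg i.v. Tracheal pressure change gave % inhibition (3 control, 5 treated).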

Cavia porcellus [2] = test: In vivo inhibition of leukotriene-induced bronchoconstriction in guinea pigs, was determined, by administering compound by aerosol route; assay type: functional, organism-based
Outline: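 Urethane-anesthetized male guinea pigs were given propranolol 0.1 mg/kg i.v. 5 min before aerosol. Spontaneously breathing animals inhaled an NaOH-neutralized aqueous drug solution (varied % w/v) or distilled water for 5 min from an ultrasonic nebulizer, then were challenged with i.v. LTE. Tracheal pressure change was compared across 3 control and 5 treated animals. IC50 came from log concentration–response regression over ≥3 concentrations in the 10–90% range.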

Cavia porcellus [3] = species on record: Cavia porcellus; test: In vitro inhibition of SRS-A-induced contractions in guinea pig ileum; assay type: functional
[4] = biological target: Cysteinyl leukotriene receptor (Cavia porcellus); test: In vitro inhibition of SRS-A-induced contractions in guinea pig ileum
Cavia porcellus [5] = test: In vivo inhibition of leukotriene-induced bronchoconstriction in guinea pigs, was determined, by administering compound by aerosol route, after 17 min; assay type: functional, organism-based
Outline: (§2)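 Duration of aerosol protection was measured in anesthetized, propranolol-pretreated male guinea pigs. Each inhaled a 1% neutralized aqueous drug solution by ultrasonic nebulizer for 5 min. LTE i.v. challenge followed after 30 s or 5, 10, 30, 60 or 90 min. Tracheal pressure change gave % inhibition (3 control, 5 treated). Duration is the time at which inhibition fell to 40%.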

Cavia porcellus [6] = species on record: Cavia porcellus; test: Inhibitory potency against leukotriene D4 (LTD) induced bronchoconstriction in guinea pigs.; assay type: functional, organism-based
Outline: (§3)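 Anesthetized male guinea pigs were pretreated with propranolol 0.1 mg/kg i.v. and monitored by tracheal pressure. Maximally constrictory i.v. challenges were LTC 50 μg/kg, LTD 50 μg/kg, LTE 25 μg/kg, PAF 10 μg/kg and histamine 50 μg/kg. Dosing, group sizes and % inhibition calculation were otherwise as for the LTE protocol.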

Cavia porcellus [7] = species on record: Cavia porcellus; test: Inhibitory potency against leukotriene E4 (LTE) induced bronchoconstriction in guinea pigs.; assay type: functional, organism-based; outline: as §3
Cavia porcellus [8] = species on record: Cavia porcellus; test: Inhibitory potency against leukotriene C4 (LTC) induced bronchoconstriction in guinea pigs.; assay type: functional, organism-based; outline: as §3
Cavia porcellus [9] = species on record: Cavia porcellus; test: Inhibitory potency against histamine induced bronchoconstriction in guinea pigs.; assay type: functional, organism-based; outline: as §3
Cavia porcellus [10] = species on record: Cavia porcellus; test: Inhibitory potency against platelet activating factor (PAF) induced bronchoconstriction in guinea pigs.; assay type: functional, organism-based; outline: as §3
Cavia porcellus [11] = test: In vivo inhibition of leukotriene-induced bronchoconstriction in guinea pigs, was determined, by administering compound by aerosol route, after 77 min; assay type: functional, organism-based; outline: as §2
Cavia porcellus [12] = test: In vivo inhibition of leukotriene-induced bronchoconstriction in guinea pigs, was determined, by administering 10 mg/kg of compound intravenously.;This compound caused bronchoconstriction; bc = Compound caused bronchoconstriction; assay type: functional, organism-based; design: dose 10 mg/kg; outline: as §1
Cavia porcellus [13] = test: In vivo inhibition of leukotriene-induced bronchoconstriction in guinea pigs, was determined, by administering compound by aerosol route, after 49 min; assay type: functional, organism-based; outline: as §2
Cavia porcellus [14] = test: In vivo inhibition of leukotriene-induced bronchoconstriction in guinea pigs, was determined, by administering compound by aerosol route, after 14 min; assay type: functional, organism-based; outline: as §2
Cavia porcellus [15] = test: In vivo inhibition of leukotriene-induced bronchoconstriction in guinea pigs, was determined, by administering compound by aerosol route, after 55 min; assay type: functional, organism-based; outline: as §2
Cavia porcellus [16] = test: In vivo inhibition of leukotriene-induced bronchoconstriction in guinea pigs, was determined, by administering 10 mg/kg of compound intravenously.; assay type: functional; details: route intravenous; outline: as §1
Cavia porcellus [17] = species on record: Cavia porcellus; test: Inhibitory potency against leukotriene C4 (LTC) induced bronchoconstriction in guinea pigs; assay type: functional, organism-based; outline: as §3
Cavia porcellus [18] = species on record: Cavia porcellus; test: Inhibitory potency against leukotriene D4 (LTD) induced bronchoconstriction in guinea pigs; assay type: functional, organism-based; outline: as §3
Cavia porcellus [19] = test: In vivo inhibition of leukotriene-induced bronchoconstriction in guinea pigs, was determined, by administering compound by aerosol route, after 73 min; assay type: functional, organism-based; outline: as §2
Cavia porcellus [20] = test: In vivo inhibition of leukotriene-induced bronchoconstriction in guinea pigs, was determined, by administering compound by aerosol route, after 9 min; assay type: functional, organism-based; outline: as §2
Cavia porcellus [21] = test: In vivo inhibition of leukotriene-induced bronchoconstriction in guinea pigs, was determined, by administering compound by aerosol route, after 37 min; assay type: functional, organism-based; outline: as §2
Cavia porcellus [22] = test: In vivo inhibition of leukotriene-induced bronchoconstriction in guinea pigs, was determined, by administering compound by aerosol route, after 22 min; assay type: functional, organism-based; outline: as §2
Cavia porcellus [23] = test: In vivo inhibition of leukotriene-induced bronchoconstriction in guinea pigs, was determined, by administering compound by aerosol route, after 45 min; assay type: functional, organism-based; outline: as §2
Cavia porcellus [24] = test: In vivo inhibition of leukotriene-induced bronchoconstriction in guinea pigs, was determined, by administering compound by aerosol route, after 46 min; assay type: functional, organism-based; outline: as §2
Cavia porcellus [25] = test: In vivo inhibition of leukotriene-induced bronchoconstriction in guinea pigs, was determined, by administering compound by aerosol route, after 42 min; assay type: functional, organism-based; outline: as §2
Cavia porcellus [26] = test: In vivo inhibition of leukotriene-induced bronchoconstriction in guinea pigs, was determined, by administering compound by aerosol route, after 25 min; assay type: functional, organism-based; outline: as §2
Cavia porcellus [27] = test: In vivo inhibition of leukotriene-induced bronchoconstriction in guinea pigs, was determined, by administering compound by aerosol route, after 30 min; assay type: functional, organism-based; outline: as §2
Cavia porcellus [28] = test: In vivo inhibition of leukotriene-induced bronchoconstriction in guinea pigs, was determined, by administering compound by aerosol route, after 90 min; assay type: functional, organism-based; outline: as §2
Cavia porcellus [29] = test: In vivo inhibition of leukotriene-induced bronchoconstriction in guinea pigs, was determined, by administering compound by aerosol route, after 15 min; assay type: functional, organism-based; outline: as §2
Cavia porcellus [30] = test: In vivo inhibition of leukotriene-induced bronchoconstriction in guinea pigs, was determined, by administering compound by aerosol route, after 7 min; assay type: functional, organism-based; outline: as §2

Row | Structure (SMILES) | inhibition in vivo at 10 mg/kg (Cavia porcellus [1]) [%] | IC50 [4] [nM] | IC50 (Cavia porcellus [7]) [% conc] | IC50 (Cavia porcellus [9]) [% conc] | IC50 (Cavia porcellus [10]) [% conc] | also measured
1 | CCCc1c(OCCOCCOCCOc2c(C(C)=O)ccc(OCCCC(=O)O)c2CCC)ccc(C(C)=O)c1O | 57 | – | – | – | – | IC50 (Cavia porcellus [2]): 1 % conc; IC50 (Cavia porcellus [3]): 500 nM
2 | CCCc1c(OCCOCCOc2c(C(C)=O)ccc(OCCCC(=O)O)c2CCC)ccc(C(C)=O)c1O | 91 | 100 | – | – | – | IC50 (Cavia porcellus [5]): 0.22 % conc
3 | CCCc1c(OCC(O)COc2ccc3c(=O)cc(C(=O)O)oc3c2CCC)ccc(C(C)=O)c1O (configuration not stated) [FPL-55712] | 98 | – | 0.79 | > 1 | > 1 | IC50 (Cavia porcellus [6]): 0.5 % conc; IC50 (Cavia porcellus [8]): > 3 % conc; IC50 (Cavia porcellus [11]): 0.79 % conc
4 | CCCc1c(OCCCOc2ccc3ccc(OCC(=O)O)cc3c2)ccc(C(C)=O)c1O | – | 300 | – | – | – | inhibition (Cavia porcellus [12]): inactive; IC50 (Cavia porcellus [13]): 0.46 % conc
5 | CCCc1c(OCCOCCOc2c(C(C)=O)ccc(OCC(=O)O)c2CCC)ccc(C(C)=O)c1O | 86 | 200 | – | – | – | IC50 (Cavia porcellus [14]): 0.02 % conc
6 | CCCc1c(OCCCCCOc2c(C(C)=O)ccc(OCC(=O)O)c2CCC)ccc(C(C)=O)c1O | 73 | 100 | 0.02 | > 1 | 1 | IC50 (Cavia porcellus [6]): 0.13 % conc; IC50 (Cavia porcellus [8]): 0.11 % conc; IC50 (Cavia porcellus [15]): 0.02 % conc
7 | CCCc1c(OCCCOc2ccc3ccc(OCCCC(=O)O)cc3c2)ccc(C(C)=O)c1O | – | 5000 | – | – | – | IC50 (Cavia porcellus [2]): 1 % conc; inhibition in vivo at 10 mg/kg (Cavia porcellus [16]): 75%
8 | CCCc1c(OCCOCCOCCOCCOc2c(C(C)=O)ccc(OCC(=O)O)c2CCC)ccc(C(C)=O)c1O | 90 | – | 0.04 | 0.8 | > 1 | IC50 (Cavia porcellus [17]): 1.3 % conc; IC50 (Cavia porcellus [18]): 0.18 % conc; IC50 (Cavia porcellus [19]): 0.04 % conc; IC50 (Cavia porcellus [3]): 300 nM
9 | CCCc1c(OCCCOc2ccc3ccc(OCCCC(=O)O)cc3c2C(C)=O)ccc(C(C)=O)c1O | 93 | 80 | – | – | – | IC50 (Cavia porcellus [20]): 0.61 % conc
10 | CCCc1c(OCCCOCCCOc2c(C(C)=O)ccc(OCCCC(=O)O)c2CCC)ccc(C(C)=O)c1O | 93 | 200 | 0.01 | > 1 | 1 | IC50 (Cavia porcellus [21]): 0.01 % conc; IC50 (Cavia porcellus [6]): 0.19 % conc; IC50 (Cavia porcellus [8]): 0.15 % conc
11 | CCCc1c(OCCCOc2c(C(C)=O)ccc(OCCCC(=O)O)c2CCC)ccc(C(C)=O)c1O | 97 | 200 | – | – | – | IC50 (Cavia porcellus [22]): 0.18 % conc
12 | CCCc1c(OCCCCOCCCCOc2c(C(C)=O)ccc(OCC(=O)O)c2CCC)ccc(C(C)=O)c1O | 54 | 500 | – | – | – | IC50 (Cavia porcellus [23]): 0.1 % conc
13 | CCCc1c(OCCOCCOc2c(C(C)=O)ccc(OCCCCCC(=O)O)c2CCC)ccc(C(C)=O)c1O | 91 | 200 | – | – | – | IC50 (Cavia porcellus [2]): 1 % conc
14 | CCCc1c(OCCCCCOc2c(C(C)=O)ccc(OCCCC(=O)O)c2CCC)ccc(C(C)=O)c1O | 92 | 1000 | 0.01 | 0.9 | > 1 | IC50 (Cavia porcellus [6]): 0.57 % conc; IC50 (Cavia porcellus [24]): 0.01 % conc; IC50 (Cavia porcellus [8]): 0.16 % conc
15 | CCCc1c(OCCOCCOCCOc2c(C(C)=O)ccc(OCC(=O)O)c2CCC)ccc(C(C)=O)c1O | 85 | – | 0.04 | 0.8 | > 1 | IC50 (Cavia porcellus [6]): 0.19 % conc; IC50 (Cavia porcellus [3]): 1000 nM; IC50 (Cavia porcellus [8]): 0.36 % conc; IC50 (Cavia porcellus [25]): 0.04 % conc
16 | CCCc1c(OCCCOc2ccc3ccc(OCC(=O)O)cc3c2C(C)=O)ccc(C(C)=O)c1O | 90 | 200 | 0.02 | > 1 | > 1 | IC50 (Cavia porcellus [6]): 0.32 % conc; IC50 (Cavia porcellus [26]): 0.02 % conc; IC50 (Cavia porcellus [8]): 0.22 % conc
17 | CCCc1c(OCCCOCCCOc2c(C(C)=O)ccc(OCC(=O)O)c2CCC)ccc(C(C)=O)c1O | 91 | 400 | – | – | – | IC50 (Cavia porcellus [27]): 0.1 % conc
18 | CCCc1c(OCCCOc2c(C(C)=O)ccc(OCC(=O)O)c2CCC)ccc(C(C)=O)c1O | 95 | 2000 | – | – | – | IC50 (Cavia porcellus [28]): 0.07 % conc
19 | CCCc1c(OCCCOc2cccc(OCC(=O)O)c2)ccc(C(C)=O)c1O | 64 | 500 | – | – | – | IC50 (Cavia porcellus [29]): 0.07 % conc
20 | CCCc1c(OCCCCCOc2ccc3ccc(OCC(=O)O)cc3c2C(C)=O)ccc(C(C)=O)c1O | 60 | 200 | – | – | – | IC50 (Cavia porcellus [30]): 0.14 % conc
21 | CCCc1c(OCCCOc2c(C(C)=O)ccc(OCCCCCC(=O)O)c2CCC)ccc(C(C)=O)c1O | 91 | 1000 | – | – | – | IC50 (Cavia porcellus [15]): 0.02 % conc
